# High-throughput results deposited in PubChem by several laboratories.
# A selection: hits, their analogues and other compounds. The true share with any hit is near 2.6%.
# SENP8 block-1 = SENP8 protease inhibition; Q96LD8; inhibition, % at 10 µM; 1.2% of 330,000 active; purified SENP8, Z-RLRGG-aminoluciferin cleavage, luminescence; in the data active = inhibition above about 50%
# SENP6 block = blocks the human protease SENP6 | Recombinant SENP6 catalytic domain, aminoluciferin luminescence | inhibition, % at 10 µM | AID 2599 | Q9GZR1 | 1.8% of 330,000 active;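 active = inhibition above about 50% at the single tested dose, limit read from the data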;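 note: plate controls were DMSO wells with enzyme for no effect and DMSO wells lacking enzyme for full effect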
# SENP8 block-2 = SENP8 (human) protease inhibition | Q96LD8 | recombinant SENP8, Nedd8 substrate fluorescence | inhibition, % at 20 µM | 0.64% of 360,000 active; in the data active = inhibition mostly above about 40%, no sharp cut-off; inactive = mostly below about 27%
# Platelet DG rel = modulates dense granule release in human platelets | human platelet-rich plasma, SFLLRN dense granule ATP release, luminescence | inhibition, %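 (compounds screened at 7.5 µM in platelet-rich plasma)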 | 0.22% of 300,000 active | AID 1663;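 active = mean replicate score, as percent of positive control, at or above 50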
# SENP7 block = SENP7 protease inhibition | Q9BQF6 | recombinant SENP7, Z-RLRGG-aminoluciferin luminescence, 40 min | inhibition, % at 5 µM | 1.5% of 330,000 active | AID 434973;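 active = inhibition above about 50% at the single test dose, limit read from the data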;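 note: plate controls were DMSO with enzyme for no effect and no enzyme buffer wells for full effect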
# Target sequence (Q9BQF6 706-1050 limits assumed): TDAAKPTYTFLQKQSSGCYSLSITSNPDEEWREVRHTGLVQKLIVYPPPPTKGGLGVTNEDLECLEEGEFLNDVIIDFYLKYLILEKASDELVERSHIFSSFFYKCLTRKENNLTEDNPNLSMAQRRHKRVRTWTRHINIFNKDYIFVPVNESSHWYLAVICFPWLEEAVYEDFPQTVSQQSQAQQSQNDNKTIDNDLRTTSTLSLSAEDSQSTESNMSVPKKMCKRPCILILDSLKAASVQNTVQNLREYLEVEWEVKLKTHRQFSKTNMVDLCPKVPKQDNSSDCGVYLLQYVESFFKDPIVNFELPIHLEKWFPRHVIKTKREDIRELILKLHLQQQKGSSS
# SENP1 FRET inh = SENP1 (human) catalytic domain inhibition; Q9P0U3; recombinant SENP1 catalytic domain, CyPet-SUMO1-YPet FRET cleavage; inhibition, % at 10 µM; 0.21% of 360,000 active; AID 624204;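 active = inhibition at least 30% at 10 µM, raw YFP signal under a set limit, fluorescence ratio 0.5 to 1.5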;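 note: 0% = enzyme with DMSO and 100% = no enzyme wells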
#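 Material – human SENP1 catalytic domain · Input – SENP1 enzyme, 20 pM final · Compound dosing – single concentration of 10 µM compound, 0.5% DMSO final · Timing – enzyme reaction for 50 min at room temperature, dark · Measured by – FRET fluorescence in CFP and YFP emission channels · Control set – no-enzyme wells low, DMSO-plus-enzyme wells high control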
# * = called active by the depositor; . = no result shown.
SMILES,SENP8 block-1,SENP6 block,SENP8 block-2,Platelet DG rel,SENP7 block,SENP1 FRET inh
CCN(CC)Cc1cc(O)c(CN(CC)CC)cc1O,.,.,24,-2,.,46*
O=C(Nc1cccc(Br)c1)c1ccc(OC2CSC2)cc1,90*,92*,.,14,96*,.
Cc1ccc(NC(=O)c2noc3c2CCCCC3)cc1,7,34,9,-5,19,3
CCc1sc(C(=O)Nc2ccc(NC(C)=O)cc2)cc1C,-2,-11,20,2,3,2
NC(=O)[C@H]1CC2(CC(c3cccc(NC(=O)COc4ccc(Cl)cc4)c3)=NO2)CN1C(=O)Cc1ccc([N+](=O)[O-])cc1 (stereo partly drawn),5,-12,11,1,3,2
Cc1nc(C(F)(F)F)c(C(=O)O)cc1-c1nc(-c2ccccc2)cs1,-11,-23,-143,-5,-7,2
Cn1c(=NC(=O)c2ccccc2[N+](=O)[O-])sc2cc(S(C)(=O)=O)ccc21,-6,30,20,9,57*,-2
COc1ccccc1Nc1nnc(SCC(=O)NC2CCCC2)s1,-13,-6,5,.,-5,-1
O=S(=O)(N=C1C=CC(=NS(=O)(=O)c2ccccc2)c2ccccc21)c1ccccc1,.,.,74*,.,.,60*
Oc1cc(O)cc(-c2cc3ccc(O)cc3o2)c1,53*,48,-255,3,25,-1
COc1cc2c(cc1OC)-c1cc(NC3CCCCC3)nc(=O)n1CC2,-6,-7,-139,65*,4,-9
COc1n[nH]c(C(=O)NCc2ccccc2)c1[N+](=O)[O-],7,-13,6,-7,6,1
O=C(Oc1ccc(Cl)cc1)c1ccc(COC(=O)c2cnccn2)cc1,-3,18,15,63*,9,1
COc1cc(-c2cnc3c(NC=O)cc(-c4ccc(N5CCN(C)CC5)cc4)cn23)cc(OC)c1OC,.,.,-264,.,.,21
O=C(Nc1cccc(NC(=O)c2ccccc2Cl)c1)c1ccco1,-10,-24,13,59*,8,0
O=C(O)c1ccccc1C(=O)Nc1c(-c2ccccc2)nc2ccccn12,-12,-6,-32,8,9,1
c1ccc(CN2CCN(c3ncccn3)CC2)cc1,-9,-20,12,3,-1,1
CCCn1cc(S(=O)(=O)c2ccccc2)c(=O)c2cc(F)c(N3CCN(C)CC3)cc21,0,9,-213,-2,-4,0
O=C(Nc1nc2ccccc2[nH]1)C1CC1,-6,-32,21,1,-13,1
COc1ccc(CN(C)CC(=O)Nc2ccccc2C(=O)NC2CC2)cc1OC,5,-6,2,.,4,0
CN(CCC(=O)Nc1ccc(Cl)cc1)Cc1ccccc1,-1,-1,12,7,-2,1
O=S(=O)(Nc1ncccn1)c1ccc(NC(=S)Nc2ccc(Cl)cc2)cc1,-2,70*,39,-9,0,1
NC(=S)N=Nc1c(O)cc(O)c2[nH]c(=O)ccc12,.,.,75*,.,.,-5
O=C(/C=C/c1c(F)cccc1Cl)Nc1nc2ccccc2[nH]1,-28,-27,6,14,69*,-2
COC(=O)c1c[nH]c2c1-c1cc(C(=O)OCc3ccccc3)n(S(=O)(=O)c3ccc(C)cc3)c1C(=O)C2=O,.,.,105*,.,.,2
SMILES,SENP8 block-1,SENP6 block,SENP8 block-2,Platelet DG rel,SENP7 block,SENP1 FRET inh
COC(=O)c1sccc1NC(=O)c1ccc2c(c1)OCO2,-24,-5,-60,24,6,2
O=C(Nc1ccc(NC(=O)c2cccs2)cn1)c1ccccc1,38,64*,5,-1,67*,1
NC(CCCCc1ccccc1)c1cccc2ccccc12 (stereo not drawn),-10,-18,.,50*,-1,.
CCOc1ccccc1N1C(=O)c2ccc(S(=O)(=O)c3ccc(C(=O)O)cc3)cc2C1=O,8,17,10,7,5,-2
CCCC(=O)Nc1nc2ccc(NC(=O)c3ccccc3F)cc2s1,-8,7,12,9,4,1
Cc1ccc(-n2nnnc2SCC(=O)N2CCc3ccccc3C2)cc1,14,12,41*,11,10,-3
